Activity calls are given as the source filed them. No cut-off for these calls is given here.
What was measured:
[1] = Metabolic stability in human liver microsomes assessed as compound remaining after 10 mins; format: ADME, Microsome; conditions: liver microsomes, read-out: Stability
[2] = Metabolic stability in mouse liver microsomes assessed as compound remaining after 10 mins; format: ADME, Microsome; conditions: liver microsomes, read-out: Stability
[3] = biological target: 11-beta-hydroxysteroid dehydrogenase 1 (Mus musculus, UniProt P50172); assay: Inhibition of mouse 11beta-HSD-1
[4] = biological target: T1, 11-beta-hydroxysteroid dehydrogenase type 2 (Homo sapiens) (UniProt P80365); assay: Inhibition of human 11beta-HSD-2 at 10 uM
T1 sequence (whole entry): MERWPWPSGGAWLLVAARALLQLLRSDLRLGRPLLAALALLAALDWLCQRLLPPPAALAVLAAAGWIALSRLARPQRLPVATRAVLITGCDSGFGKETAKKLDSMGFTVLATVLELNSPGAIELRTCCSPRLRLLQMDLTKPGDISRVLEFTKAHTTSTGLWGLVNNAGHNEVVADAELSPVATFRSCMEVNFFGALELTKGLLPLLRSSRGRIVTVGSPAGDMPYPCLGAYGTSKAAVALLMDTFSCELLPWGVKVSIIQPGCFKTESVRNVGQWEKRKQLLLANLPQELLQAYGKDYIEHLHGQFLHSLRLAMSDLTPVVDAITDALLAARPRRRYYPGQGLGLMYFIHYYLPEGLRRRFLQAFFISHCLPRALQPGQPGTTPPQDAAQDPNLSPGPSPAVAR

Cytochrome P450 1A2 = biological target: T2, Cytochrome P450 1A2 (Homo sapiens, UniProt P05177); assay: Inhibition of CYP1A2; format: ADME
T2 sequence (P05177 whole entry): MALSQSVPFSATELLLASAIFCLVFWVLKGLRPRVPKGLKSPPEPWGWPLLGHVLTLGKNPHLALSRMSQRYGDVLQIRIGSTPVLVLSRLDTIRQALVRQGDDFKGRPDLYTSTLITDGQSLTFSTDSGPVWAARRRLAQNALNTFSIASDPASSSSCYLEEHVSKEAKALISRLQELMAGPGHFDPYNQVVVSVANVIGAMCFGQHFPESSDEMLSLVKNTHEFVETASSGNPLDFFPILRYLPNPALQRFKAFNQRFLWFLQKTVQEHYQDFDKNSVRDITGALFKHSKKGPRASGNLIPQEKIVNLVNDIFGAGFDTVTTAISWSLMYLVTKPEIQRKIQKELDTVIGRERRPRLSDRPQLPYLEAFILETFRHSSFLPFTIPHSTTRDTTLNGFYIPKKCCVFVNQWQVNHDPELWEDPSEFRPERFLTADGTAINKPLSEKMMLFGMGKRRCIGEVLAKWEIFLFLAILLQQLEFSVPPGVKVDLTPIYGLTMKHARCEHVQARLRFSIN

Cytochrome P450 2C9 = Cytochrome P450 2C9 (Homo sapiens, UniProt P11712); assay: Inhibition of CYP2C9; format: ADME
Cytochrome P450 2C19 = Cytochrome P450 2C19 (Homo sapiens, UniProt P33261); assay: Inhibition of CYP2C19; format: ADME
Cytochrome P450 2D6 = Cytochrome P450 2D6 (Homo sapiens, UniProt P10635); assay: Inhibition of CYP2D6; format: ADME
Cytochrome P450 3A4 = Cytochrome P450 3A4 (Homo sapiens, UniProt P08684); assay: Inhibition of CYP3A4; format: ADME
[5] = biological target: T3, Nuclear receptor subfamily 1 group I member 2 (Homo sapiens, UniProt O75469); assay: Transactivation of PXR
T3 sequence (O75469 whole entry): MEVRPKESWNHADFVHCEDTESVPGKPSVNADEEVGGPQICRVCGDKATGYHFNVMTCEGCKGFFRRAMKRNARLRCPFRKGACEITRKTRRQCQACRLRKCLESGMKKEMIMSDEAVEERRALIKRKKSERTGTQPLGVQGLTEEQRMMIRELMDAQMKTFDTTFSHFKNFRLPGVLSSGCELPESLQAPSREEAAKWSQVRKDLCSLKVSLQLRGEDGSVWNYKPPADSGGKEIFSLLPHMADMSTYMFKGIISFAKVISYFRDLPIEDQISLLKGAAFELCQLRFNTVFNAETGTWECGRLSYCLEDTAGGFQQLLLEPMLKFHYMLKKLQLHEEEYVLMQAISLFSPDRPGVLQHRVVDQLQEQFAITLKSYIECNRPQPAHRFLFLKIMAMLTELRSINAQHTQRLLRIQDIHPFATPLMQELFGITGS

[6] = Cmax in mouse at 30 umol/kg; format: ADME, organism-based; parameters: dose 30 umol/kg; conditions: in vivo
Procedure, shortened: (§1)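 Oral dosing in mice, with the compound in water containing 0.5% methocel and 0.1% Tween 80. Plasma concentrations were measured at 1, 4 and 8 h after dosing.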

[7] = AUC (0 to 8 hrs) in mouse at 30 umol/kg; format: ADME, organism-based; parameters: time < 8 hr, dose 30 umol/kg; conditions: plasma; procedure, shortened: as §1
[8] = biological target: Voltage-gated inwardly rectifying potassium channel KCNH2 (Homo sapiens, UniProt Q12809); assay: Inhibition of human ERG
[9] = biological target: T4, Peroxisome proliferator-activated receptor alpha (Homo sapiens) (UniProt Q07869); assay: Activation of PPARalpha up to 30 uM
T4 sequence (whole entry): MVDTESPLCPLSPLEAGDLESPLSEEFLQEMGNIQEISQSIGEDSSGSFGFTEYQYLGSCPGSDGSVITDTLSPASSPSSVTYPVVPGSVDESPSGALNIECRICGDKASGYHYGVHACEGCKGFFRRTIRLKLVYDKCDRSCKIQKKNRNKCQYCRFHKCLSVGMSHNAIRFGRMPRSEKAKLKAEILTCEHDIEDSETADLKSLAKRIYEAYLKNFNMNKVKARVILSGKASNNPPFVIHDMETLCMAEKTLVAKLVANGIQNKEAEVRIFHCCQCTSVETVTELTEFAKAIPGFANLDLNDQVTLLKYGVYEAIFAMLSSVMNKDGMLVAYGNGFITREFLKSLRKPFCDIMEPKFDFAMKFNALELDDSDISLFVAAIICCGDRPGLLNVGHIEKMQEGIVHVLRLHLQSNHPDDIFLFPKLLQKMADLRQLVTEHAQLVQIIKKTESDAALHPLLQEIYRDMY

[10] = biological target: T5, Peroxisome proliferator-activated receptor gamma (Homo sapiens) (UniProt P37231); assay: Activation of PPARgamma up to 30 uM
T5 sequence (whole entry): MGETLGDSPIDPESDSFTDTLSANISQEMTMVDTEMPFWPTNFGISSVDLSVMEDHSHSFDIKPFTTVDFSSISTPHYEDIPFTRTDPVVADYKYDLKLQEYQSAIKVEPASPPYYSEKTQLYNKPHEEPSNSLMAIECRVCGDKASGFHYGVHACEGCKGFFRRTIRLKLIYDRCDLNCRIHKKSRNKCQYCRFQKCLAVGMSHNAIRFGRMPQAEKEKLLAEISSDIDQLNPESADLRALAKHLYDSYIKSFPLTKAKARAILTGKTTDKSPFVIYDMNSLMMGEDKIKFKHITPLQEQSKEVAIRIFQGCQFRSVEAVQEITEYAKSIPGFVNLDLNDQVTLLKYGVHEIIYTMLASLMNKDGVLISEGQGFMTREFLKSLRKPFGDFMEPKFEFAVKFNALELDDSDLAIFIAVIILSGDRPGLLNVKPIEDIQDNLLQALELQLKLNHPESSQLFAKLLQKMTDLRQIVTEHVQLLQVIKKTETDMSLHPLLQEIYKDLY

[11] = biological target: T6, Peroxisome proliferator-activated receptor delta (Homo sapiens) (UniProt Q03181); assay: Activation of PPARdelta up to 30 uM
T6 sequence (whole entry): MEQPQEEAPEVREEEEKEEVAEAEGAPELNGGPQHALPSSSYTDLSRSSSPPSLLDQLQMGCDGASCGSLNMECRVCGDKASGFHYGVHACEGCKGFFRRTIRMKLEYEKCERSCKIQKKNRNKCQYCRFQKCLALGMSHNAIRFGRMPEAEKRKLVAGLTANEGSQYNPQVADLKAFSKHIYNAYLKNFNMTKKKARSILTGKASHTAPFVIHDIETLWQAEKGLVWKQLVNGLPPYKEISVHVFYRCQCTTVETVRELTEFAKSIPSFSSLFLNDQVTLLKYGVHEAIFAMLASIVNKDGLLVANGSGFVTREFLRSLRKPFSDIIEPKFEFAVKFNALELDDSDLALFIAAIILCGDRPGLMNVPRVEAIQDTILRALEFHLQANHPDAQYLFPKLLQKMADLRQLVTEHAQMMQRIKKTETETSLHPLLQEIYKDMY

[12] = biological target: 11-beta-hydroxysteroid dehydrogenase type 2 (Homo sapiens) (UniProt P80365); assay: Inhibition of human 11beta-HSD-2

Cytochrome P450 2D6, sequence (P10635 whole entry): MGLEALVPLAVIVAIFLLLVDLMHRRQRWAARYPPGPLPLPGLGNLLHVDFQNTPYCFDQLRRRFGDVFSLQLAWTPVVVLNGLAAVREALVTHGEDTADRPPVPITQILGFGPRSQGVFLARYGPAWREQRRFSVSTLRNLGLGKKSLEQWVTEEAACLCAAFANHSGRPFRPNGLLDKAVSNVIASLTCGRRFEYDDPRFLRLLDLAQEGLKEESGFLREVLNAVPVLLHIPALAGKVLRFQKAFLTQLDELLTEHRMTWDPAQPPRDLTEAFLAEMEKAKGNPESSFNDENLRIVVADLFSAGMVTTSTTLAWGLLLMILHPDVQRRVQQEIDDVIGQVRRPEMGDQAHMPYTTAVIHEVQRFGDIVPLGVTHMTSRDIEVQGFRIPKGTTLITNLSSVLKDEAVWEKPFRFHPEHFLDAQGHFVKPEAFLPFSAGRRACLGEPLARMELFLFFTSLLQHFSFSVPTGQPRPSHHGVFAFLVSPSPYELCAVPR
Cytochrome P450 2C19, sequence (P33261 whole entry): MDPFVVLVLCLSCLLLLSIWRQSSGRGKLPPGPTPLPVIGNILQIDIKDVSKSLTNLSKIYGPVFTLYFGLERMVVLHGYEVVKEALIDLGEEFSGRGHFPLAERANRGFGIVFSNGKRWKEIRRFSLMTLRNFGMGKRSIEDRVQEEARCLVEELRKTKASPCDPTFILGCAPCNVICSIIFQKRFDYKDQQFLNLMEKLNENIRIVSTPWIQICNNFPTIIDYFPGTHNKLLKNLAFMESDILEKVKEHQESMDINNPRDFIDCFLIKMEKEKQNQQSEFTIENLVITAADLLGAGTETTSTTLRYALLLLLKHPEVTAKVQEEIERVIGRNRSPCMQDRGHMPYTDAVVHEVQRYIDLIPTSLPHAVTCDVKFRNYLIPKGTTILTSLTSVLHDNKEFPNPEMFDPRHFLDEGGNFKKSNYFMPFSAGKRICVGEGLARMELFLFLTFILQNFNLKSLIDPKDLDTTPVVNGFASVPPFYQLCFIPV
Cytochrome P450 2C9, sequence (P11712 whole entry): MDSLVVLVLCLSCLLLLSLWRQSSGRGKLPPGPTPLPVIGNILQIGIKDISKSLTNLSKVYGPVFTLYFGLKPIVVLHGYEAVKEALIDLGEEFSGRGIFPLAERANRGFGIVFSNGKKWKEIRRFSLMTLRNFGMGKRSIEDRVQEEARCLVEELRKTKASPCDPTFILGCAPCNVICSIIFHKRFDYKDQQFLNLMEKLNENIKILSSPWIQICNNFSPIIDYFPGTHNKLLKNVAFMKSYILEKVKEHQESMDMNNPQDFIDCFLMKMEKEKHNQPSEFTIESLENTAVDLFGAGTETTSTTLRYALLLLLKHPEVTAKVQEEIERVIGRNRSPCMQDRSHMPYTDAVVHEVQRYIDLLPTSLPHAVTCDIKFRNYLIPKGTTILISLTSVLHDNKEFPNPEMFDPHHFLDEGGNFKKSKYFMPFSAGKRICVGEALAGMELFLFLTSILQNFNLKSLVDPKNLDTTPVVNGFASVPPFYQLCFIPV
Voltage-gated inwardly rectifying potassium channel KCNH2, sequence (Q12809 whole entry): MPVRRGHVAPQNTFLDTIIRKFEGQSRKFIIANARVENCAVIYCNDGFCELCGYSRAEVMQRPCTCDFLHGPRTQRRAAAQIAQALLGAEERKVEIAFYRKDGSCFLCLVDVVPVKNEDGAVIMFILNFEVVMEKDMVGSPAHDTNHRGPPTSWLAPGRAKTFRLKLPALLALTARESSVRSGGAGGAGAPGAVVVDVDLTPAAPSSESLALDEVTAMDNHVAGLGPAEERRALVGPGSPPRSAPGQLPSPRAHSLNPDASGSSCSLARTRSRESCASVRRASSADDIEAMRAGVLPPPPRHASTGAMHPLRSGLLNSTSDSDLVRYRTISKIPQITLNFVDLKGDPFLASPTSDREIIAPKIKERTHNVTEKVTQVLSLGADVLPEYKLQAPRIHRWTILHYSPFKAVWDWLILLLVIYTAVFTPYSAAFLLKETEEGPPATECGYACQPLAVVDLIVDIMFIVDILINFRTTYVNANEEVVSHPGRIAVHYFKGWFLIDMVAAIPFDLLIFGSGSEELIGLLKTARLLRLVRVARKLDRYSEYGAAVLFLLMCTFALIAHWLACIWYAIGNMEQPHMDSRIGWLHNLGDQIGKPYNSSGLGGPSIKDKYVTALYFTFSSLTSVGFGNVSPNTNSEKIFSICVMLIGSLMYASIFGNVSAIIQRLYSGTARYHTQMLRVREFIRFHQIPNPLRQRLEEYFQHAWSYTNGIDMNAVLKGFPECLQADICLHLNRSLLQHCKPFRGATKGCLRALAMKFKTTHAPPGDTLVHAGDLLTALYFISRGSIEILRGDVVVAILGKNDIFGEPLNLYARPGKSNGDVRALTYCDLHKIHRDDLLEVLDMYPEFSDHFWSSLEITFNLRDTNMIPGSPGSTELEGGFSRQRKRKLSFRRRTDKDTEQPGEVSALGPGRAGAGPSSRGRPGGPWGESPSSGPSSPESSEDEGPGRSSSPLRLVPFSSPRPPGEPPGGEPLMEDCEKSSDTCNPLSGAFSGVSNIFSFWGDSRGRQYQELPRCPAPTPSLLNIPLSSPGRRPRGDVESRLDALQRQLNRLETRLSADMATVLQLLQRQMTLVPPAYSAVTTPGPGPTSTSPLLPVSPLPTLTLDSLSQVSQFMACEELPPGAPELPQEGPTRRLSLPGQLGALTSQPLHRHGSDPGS
Cytochrome P450 3A4, sequence (P08684 whole entry): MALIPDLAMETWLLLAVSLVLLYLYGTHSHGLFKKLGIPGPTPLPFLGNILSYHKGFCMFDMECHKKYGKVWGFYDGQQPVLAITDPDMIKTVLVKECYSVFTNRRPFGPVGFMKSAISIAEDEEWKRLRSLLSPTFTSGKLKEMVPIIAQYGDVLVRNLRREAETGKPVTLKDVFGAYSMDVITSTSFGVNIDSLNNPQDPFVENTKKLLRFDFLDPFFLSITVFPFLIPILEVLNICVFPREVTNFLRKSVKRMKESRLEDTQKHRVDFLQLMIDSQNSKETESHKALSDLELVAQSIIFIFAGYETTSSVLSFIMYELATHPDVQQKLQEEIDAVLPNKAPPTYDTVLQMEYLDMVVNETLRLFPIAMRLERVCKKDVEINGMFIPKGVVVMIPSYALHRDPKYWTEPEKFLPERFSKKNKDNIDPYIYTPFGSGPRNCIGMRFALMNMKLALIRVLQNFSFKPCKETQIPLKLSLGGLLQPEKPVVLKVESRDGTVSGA
11-beta-hydroxysteroid dehydrogenase 1, sequence (P50172 whole entry): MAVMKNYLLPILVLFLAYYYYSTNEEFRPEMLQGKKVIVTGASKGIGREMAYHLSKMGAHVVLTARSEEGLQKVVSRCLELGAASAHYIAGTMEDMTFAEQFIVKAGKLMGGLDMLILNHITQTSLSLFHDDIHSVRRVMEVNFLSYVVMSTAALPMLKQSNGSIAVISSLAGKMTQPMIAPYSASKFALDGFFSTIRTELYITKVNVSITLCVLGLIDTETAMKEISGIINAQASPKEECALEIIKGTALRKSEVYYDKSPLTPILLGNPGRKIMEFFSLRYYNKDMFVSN

O=C(O)CC1(c2ccc(F)cc2)C2CC3CC(C2)CC1C3 (configuration not stated)
remaining at 10 min [1]: 78%
remaining at 10 min [2]: 48%
IC50 [3]: 120 nM
inhibition [4]: < 50%
inhibition (INH) (Cytochrome P450 1A2): Active
inhibition (INH) (Cytochrome P450 2C9): Active
inhibition (INH) (Cytochrome P450 2C19): Active
inhibition (INH) (Cytochrome P450 2D6): Active
inhibition (INH) (Cytochrome P450 3A4): Active
EC50 [5]: > 50 µM
Cmax [6]: 480 nM
AUC(0-t) at 8 h [7]: 2 µM·h
inhibition (INH) [8]: Active
Activity [9]: inactive
Activity [10]: inactive
Activity [11]: inactive
inhibition [12]: inactive

Source: ChEMBL document CHEMBL1909591, “Design, synthesis, and SAR studies of novel polycyclic acids as potent and selective inhibitors of human 11β-hydroxysteroid dehydrogenase type 1 (11β-HSD-1)” (Bioorg Med Chem Lett, 2011)
